16 compounds from PMC8598261 (European Journal of Medicinal Chemistry, 2021) can be followed below.

The target of one series is T1, caspase-1 (Homo sapiens, UniProt P29466).
T1 sequence (P29466 120-297 limits assumed): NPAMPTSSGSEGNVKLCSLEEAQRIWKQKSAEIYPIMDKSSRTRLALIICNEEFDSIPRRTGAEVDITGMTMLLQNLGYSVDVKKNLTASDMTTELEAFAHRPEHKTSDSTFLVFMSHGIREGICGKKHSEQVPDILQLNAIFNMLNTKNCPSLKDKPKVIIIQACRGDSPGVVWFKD
T1 sequence (P29466 317-404 limits assumed): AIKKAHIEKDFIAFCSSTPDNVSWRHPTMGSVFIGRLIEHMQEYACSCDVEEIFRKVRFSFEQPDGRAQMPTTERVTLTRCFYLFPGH
Briefly: Caspase-1 inhibition assay, cleavage of fluorogenic substrate YVAD-AFC. The class given is biochemical. The conditions noted are these: for remaining activity at 100 µM: read-out: Enzyme activity (% at 100 μM). In a few lines:
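Fluorogenic caspase-1 assay: cleavage of YVAD-AFC releases free AFC, followed as a time course of fluorescence increase (Ex/Em 400/505 nm) and compared with an untreated control. Test compounds were run as 10-dose, 3-fold serial dilutions starting at 100 μM or 10 μM to give IC50. Residual activity at 100 μM is reported as % enzyme activity.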

In another series the test system is U937 cells. Briefly: U937 cell growth inhibition / cell viability by MTT assay. The class given is cell-based, human. The conditions noted are these: lowest concentrations (range 1 nM to 100 μM), 48 h. Put shortly: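 Human U937 cells were grown in RPMI 1640 with 10% FBS, penicillin and streptomycin at 37 °C in 5% CO2. They were seeded at 10000 cells/well and exposed to test compound at 1 nM–100 μM for 48 h, with matched DMSO-only controls. MTT (0.1 mg/well) was added for 4 h at 37 °C, then cells were lysed and A595 read. Viability is % of control (100%), mean of three independent experiments.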
On the technique in general: Formazan colour is commonly taken as a measure of viable cells.

Each structure is given as a SMILES string. A value given as a limit tells only on which side of the number the result lay.

Take `O=C(O)C[C@@H](O)CNC(c1ccccc1)c1nnnn1CCCC(=O)N1CCc2ccccc2C1` (mixture of isomers) [(3R)5 ag, Sodium (3R)-4-(((1-(4-(3,4-dihydroisoquinolin-2(1H)-yl)-4-oxobutyl)-1H-tetrazol-5-yl)(phenyl)methyl)amino)-3-hydroxybutanoate]: on caspase-1, the IC50 (commonly the concentration needed to halve the response being measured) worked out at 53.5 µM and the remaining activity at 100 µM is 40.5%.

With `CC(C)(C)CC(NC[C@H](O)CC(=O)O)c1nnnn1CCCC(=O)N1CCc2ccccc2C1` (mixture of isomers) [(3R)5ae, Sodium (3R)-4-((1-(1-(4-(3,4-dihydroisoquinolin-2(1H)-yl)-4-oxobutyl)-1H-tetrazol-5-yl)-3,3-dimethylbutyl)amino)-3-hydroxybutanoate], at caspase-1, the IC50 was determined as 12.2 µM and the remaining activity at 100 µM came to 9.71%. For `O=C(O)C[C@@H](O)CNC(c1cccs1)c1nnnn1CCCC(=O)N1CCc2ccccc2C1` (mixture of isomers) [(3R)5ah, Sodium (3R)-4-(((1-(4-(3,4-dihydroisoquinolin-2(1H)-yl)-4-oxobutyl)-1H-tetrazol-5-yl)(thiophen-2-yl)methyl)amino)-3-hydroxybutanoate], in that order: 32.6 µM and 29%. For `O=C(O)C[C@@H](O)CNC(c1cccs1)c1nnnn1CCCC(=O)NCc1ccccc1` (mixture of isomers) [(3R)5bf, Sodium (3R)-4-(((1-(4-(benzylamino)-4-oxobutyl)-1H-tetrazol-5-yl)(thiophen-2-yl)methyl)amino)-3-hydroxybutanoate] the same measures were 77.8 µM and 49.6%. For `CC(C)(C)CC(c1nnnn1CCCC(=O)N1CCc2ccccc2C1)N(Cc1ccccc1)C[C@H](O)CC(=O)O` (mixture of isomers) [(3R)16ac, Sodium (3R)-4-((1-(1-(4-(3,4-dihydroisoquinolin-2(1H)-yl)-4-oxobutyl)-1H-tetrazol-5-yl)-3,3-dimethylbutyl)(benzyl)amino)-3-hydroxybutanoate], in that order: 15 µM and 4.45%. `O=C(O)C[C@H](O)CNC(c1ccccc1)c1nnnn1CCCC(=O)N1CCc2ccccc2C1` (mixture of isomers) [(3S)5 ag, Sodium (3S)-4-(((1-(4-(3,4-dihydroisoquinolin-2(1H)-yl)-4-oxobutyl)-1H-tetrazol-5-yl)(phenyl)methyl)amino)-3-hydroxybutanoate]: at caspase-1, it took 68 µM to reach half-maximal inhibition (IC50) and the remaining activity at 100 µM is 48.6%. For `O=C(O)C[C@H](O)CNC(c1cccs1)c1nnnn1CCCC(=O)N1CCc2ccccc2C1` (mixture of isomers) [(3S)5ah, Sodium (3S)-4-(((1-(4-(3,4-dihydroisoquinolin-2(1H)-yl)-4-oxobutyl)-1H-tetrazol-5-yl)(thiophen-2-yl)methyl)amino)-3-hydroxybutanoate] the same measures were 51.4 µM and 37.2%.

Turning to `CC(NCC(O)CC(=O)O)c1nnnn1CCCC(=O)N1CCc2ccccc2C1` (centres unmarked) [5aa, Sodium 4-((1-(1-(4-(3,4-dihydroisoquinolin-2(1H)-yl)-4-oxobutyl)-1H-tetrazol-5-yl)ethyl)amino)-3-hydrxybutanoate], the remaining activity at 100 µM on caspase-1 is more than 96.7%. For the compound `CC(C)(C)CC(NCC(O)CC(=O)[O-])c1nnnn1CCCC(=O)N1CCc2ccccc2C1.[Na+]` (centres unmarked) [5ae, Sodium-4-((1-(1-(4-(3,4-dihydroisoquinolin-2(1H)-yl)-4-oxobutyl)-1H-tetrazol-5-yl)-3,3-dimethylbutyl)amino)-3-hydroxybutanoate], the cytotoxic effect result in the series on U937 cells is on record as “low or is not significant”. With `CC(NCC(O)CC(=O)O)c1nnnn1CCCC(=O)NCc1ccccc1` (centres unmarked) [5ba, Sodium 4-((1-(1-(4-(benzylamino)-4-oxobutyl)-1H-tetrazol-5-yl)ethyl)amino)-3-hydroxybutanoate], the remaining activity at 100 µM on caspase-1 is more than 96.7%. Consider `CC(C)C(NCC(O)CC(=O)O)c1nnnn1CCCC(=O)NCc1ccccc1` (centres unmarked) [5bb, Sodium 4-((1-(1-(4-(benzylamino)-4-oxobutyl)-1H-tetrazol-5-yl)-2-methylpropyl)amino)-3-hydroxybutanoate], for which, on caspase-1, the remaining activity at 100 µM is more than 96.7%.

For `O=C(O)CC(O)CNC(c1ccccc1)c1nnnn1CCCC(=O)NCc1ccccc1` (centres unmarked) [5be, Sodium 4-(((1-(4-(benzylamino)-4-oxobutyl)-1H-tetrazol-5-yl)(phenyl)methyl)amino)-3-hydroxybutanoate], the remaining activity at 100 µM on caspase-1 was more than 96.7%.

Regarding `O=C(O)CC(O)CNC(c1cccs1)c1nnnn1CCCC(=O)NCc1ccccc1` (centres unmarked) [5bf, Sodium 4-(((1-(4-(benzylamino)-4-oxobutyl)-1H-tetrazol-5-yl)(thiophen-2-yl)methyl)amino)-3-hydroxybutanoate], the remaining activity at 100 µM on caspase-1 is more than 96.7%. As for `COc1cc2c(cc1OC)CN(C(=O)CCCn1nnnc1C(NCC(O)CC(=O)O)C(C)C)CC2` (centres unmarked) [5ca, Sodium 4-((1-(1-(4-(6,7-dimethoxy-3,4-dihydroisoquinolin-2(1H)-yl)-4-oxobutyl)-1H-tetrazol-5-yl)-2-methylpropyl)amino)-3-hydroxybutanoate], the remaining activity at 100 µM at caspase-1 was more than 96.7%. Same read-out and setting: next, `COc1cc2c(cc1OC)CN(C(=O)CCCn1nnnc1C(NCC(O)CC(=O)O)c1cccs1)CC2` (centres unmarked) [5ce, Sodium 4-(((1-(4-(6,7-dimethoxy-3,4-dihydroisoquinolin-2(1H)-yl)-4-oxobutyl)-1H-tetrazol-5-yl)(thiophen-2-yl)methyl)amino)-3-hydroxybutanoate]: more than 96.7%. Take `CC(C)CC(c1nnnn1CCCC(=O)N1CCc2ccccc2C1)N(Cc1ccccc1)CC(O)CC(=O)[O-].[Na+]` (centres unmarked) [16aa, Sodium 4-(benzyl(1-(1-(4-(3,4-dihydroisoquinolin-2(1H)-yl)-4-oxobutyl)-1H-tetrazol-5-yl)-3-methylbutyl)amino)-3-hydroxybutanoate]: in the series with U937 cells, the cytotoxic effect result was “low or is not significant”.
